Molecules are shown by their SMILES.

Ratio IC50, IC50 and inhibition data for 3 compounds are collected here from ChEMBL document CHEMBL3352054, “Discovery of new 7-substituted-4-imidazolylmethyl coumarins and 4'-substituted-2-imidazolyl acetophenones open analogues as potent and selective inhibitors of steroid-11β-hydroxylase” (Eur J Med Chem, 2015).

The species named for one data set is Homo sapiens. The data set can be described thus: Selectivity index, ratio of IC50 for human placental microsomal CYP19 to IC50 for human CYP11B1.
Conditions: not given
`O=C(Cn1ccnc1)c1ccc(OCc2ccccc2)cc1`: the Ratio IC50 was 30.

Take `COc1cccc(COc2ccc3c(Cn4ccnc4)cc(=O)oc3c2)c1`: the Ratio IC50 was determined as 11.

Take `O=c1cc(Cn2ccnc2)c2ccc(OCCc3ccccc3)cc2o1`: the Ratio IC50 was determined as 2.5.

The target in a further data set is T1, Cytochrome P450 11B1, mitochondrial (Homo sapiens, UniProt P15538).
T1 sequence (P15538 whole entry): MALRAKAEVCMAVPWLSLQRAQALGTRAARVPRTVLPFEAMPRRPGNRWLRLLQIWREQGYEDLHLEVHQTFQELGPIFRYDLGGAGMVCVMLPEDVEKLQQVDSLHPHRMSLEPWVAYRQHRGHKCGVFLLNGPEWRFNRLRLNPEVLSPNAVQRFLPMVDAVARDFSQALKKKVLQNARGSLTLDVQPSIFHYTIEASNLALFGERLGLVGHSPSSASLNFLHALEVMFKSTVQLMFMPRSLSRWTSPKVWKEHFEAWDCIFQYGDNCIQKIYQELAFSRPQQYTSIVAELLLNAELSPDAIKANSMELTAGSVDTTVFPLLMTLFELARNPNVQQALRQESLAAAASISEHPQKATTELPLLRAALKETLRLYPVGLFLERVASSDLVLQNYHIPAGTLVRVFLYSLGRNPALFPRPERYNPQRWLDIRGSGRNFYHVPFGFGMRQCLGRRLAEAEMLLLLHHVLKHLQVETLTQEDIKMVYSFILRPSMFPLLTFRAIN
The data set can be described thus: Inhibition of human CYP11B1 expressed in hamster V79MZh11B1 cells using [1,2-3H]-11-deoxycorticosterone substrate incubated for 25 mins by HPLC method. Type of data set: cell-based.
Conditions: not given
Turning to `O=C(Cn1ccnc1)c1ccc(OCc2ccccc2)cc1`, inhibition was half-maximal at 149 nM (IC50). In other words, the sub-micromolar range.

`COc1cccc(COc2ccc3c(Cn4ccnc4)cc(=O)oc3c2)c1`: the IC50 amounted to 48 nM. This IC50 lies about 3.1-fold lower than the previous one.

`O=c1cc(Cn2ccnc2)c2ccc(OCCc3ccccc3)cc2o1` displayed an IC50 of 258 nM. This IC50 is about 5.4-fold higher than that of the compound before.

The next data set addresses T2, Cytochrome P450 11B2, mitochondrial (Homo sapiens, UniProt P19099).
T2 sequence (P19099 whole entry): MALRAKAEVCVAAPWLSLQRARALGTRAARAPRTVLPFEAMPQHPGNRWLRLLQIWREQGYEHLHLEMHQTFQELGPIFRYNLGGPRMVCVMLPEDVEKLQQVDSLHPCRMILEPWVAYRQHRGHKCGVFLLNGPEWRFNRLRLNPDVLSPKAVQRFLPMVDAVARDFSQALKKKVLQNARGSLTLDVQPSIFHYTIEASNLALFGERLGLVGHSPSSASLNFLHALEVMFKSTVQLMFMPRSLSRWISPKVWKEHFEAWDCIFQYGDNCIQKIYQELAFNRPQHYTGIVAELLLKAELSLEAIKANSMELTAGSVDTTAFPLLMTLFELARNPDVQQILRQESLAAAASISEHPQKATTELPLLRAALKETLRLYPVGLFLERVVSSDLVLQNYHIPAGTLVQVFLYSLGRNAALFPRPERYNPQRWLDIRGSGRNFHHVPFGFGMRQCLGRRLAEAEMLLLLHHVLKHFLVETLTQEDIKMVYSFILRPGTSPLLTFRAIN
The data set can be described thus: Inhibition of human CYP11B2 expressed in hamster V79MZh11B2 cells using [1,2-3H]-11-deoxycorticosterone substrate incubated for 45 mins by HPLC method.
Conditions: not given
`O=C(Cn1ccnc1)c1ccc(OCc2ccccc2)cc1`: the IC50 turned out to be 588 nM.

`COc1cccc(COc2ccc3c(Cn4ccnc4)cc(=O)oc3c2)c1` came in with an IC50 of 127 nM.

Turning to `O=c1cc(Cn2ccnc2)c2ccc(OCCc3ccccc3)cc2o1`, inhibition was half-maximal at 899 nM (IC50).

The species named for a further data set is Homo sapiens. As to the kind of experiment: Selectivity index, ratio of IC50 for human CYP11B2 to IC50 for human CYP11B1.
Conditions: not given
As for `O=C(Cn1ccnc1)c1ccc(OCc2ccccc2)cc1`, the Ratio IC50 was 3.9.

`COc1cccc(COc2ccc3c(Cn4ccnc4)cc(=O)oc3c2)c1`: the Ratio IC50 came to 2.6.

In the case of `O=c1cc(Cn2ccnc2)c2ccc(OCCc3ccccc3)cc2o1`, the Ratio IC50 came out at 3.5.

Another data set concerns the target T3, Aromatase (Homo sapiens, UniProt P11511).
T3 sequence (P11511 whole entry): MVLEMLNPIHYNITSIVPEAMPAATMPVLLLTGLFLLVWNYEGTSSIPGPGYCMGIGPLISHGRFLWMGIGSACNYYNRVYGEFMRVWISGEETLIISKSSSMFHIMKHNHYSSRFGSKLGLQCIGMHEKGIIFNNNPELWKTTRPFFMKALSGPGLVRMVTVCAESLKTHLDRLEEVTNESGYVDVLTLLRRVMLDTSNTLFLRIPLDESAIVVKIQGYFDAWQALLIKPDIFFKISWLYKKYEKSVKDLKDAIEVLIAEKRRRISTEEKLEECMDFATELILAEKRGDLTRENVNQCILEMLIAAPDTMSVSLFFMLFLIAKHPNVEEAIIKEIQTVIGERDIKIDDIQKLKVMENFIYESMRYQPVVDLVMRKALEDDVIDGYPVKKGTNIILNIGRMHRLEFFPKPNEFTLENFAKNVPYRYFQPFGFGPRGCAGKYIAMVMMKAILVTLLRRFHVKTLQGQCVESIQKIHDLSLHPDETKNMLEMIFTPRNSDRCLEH
Assay: not given
Conditions: not given
`O=C(Cn1ccnc1)c1ccc(OCc2ccccc2)cc1` showed an IC50 of 4490 nM.

Compound `COc1cccc(COc2ccc3c(Cn4ccnc4)cc(=O)oc3c2)c1` gave an IC50 of 549 nM.

For the compound `O=c1cc(Cn2ccnc2)c2ccc(OCCc3ccccc3)cc2o1`, the IC50 came out at 639 nM. This IC50 and that of the compound before are within 1.5-fold of each other.

The next data set deals with T4, CYP17 (steroid 17-alpha-hydroxylase/17,20 lyase) (Homo sapiens, UniProt P05093).
T4 sequence (P05093 whole entry): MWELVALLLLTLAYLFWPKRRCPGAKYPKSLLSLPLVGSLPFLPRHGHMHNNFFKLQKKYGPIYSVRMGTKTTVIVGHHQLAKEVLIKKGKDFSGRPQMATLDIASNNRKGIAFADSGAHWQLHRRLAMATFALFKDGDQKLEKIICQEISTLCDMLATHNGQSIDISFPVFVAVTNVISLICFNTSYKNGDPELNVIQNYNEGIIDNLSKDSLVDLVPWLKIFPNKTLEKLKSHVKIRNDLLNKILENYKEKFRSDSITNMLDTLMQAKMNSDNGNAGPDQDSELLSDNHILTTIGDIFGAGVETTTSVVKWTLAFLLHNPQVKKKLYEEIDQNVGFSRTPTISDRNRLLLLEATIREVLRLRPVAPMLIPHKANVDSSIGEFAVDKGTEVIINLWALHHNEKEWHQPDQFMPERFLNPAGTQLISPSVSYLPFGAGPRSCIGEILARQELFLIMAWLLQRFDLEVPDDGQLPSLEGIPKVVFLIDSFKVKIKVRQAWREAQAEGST
As to the kind of experiment: Inhibition of human CYP17 expressed in Escherichia coli using [3H]-progesterone substrate pre-incubated for 5 mins at 2.5 uM in presence of rat P450 reductase by HPLC method. The settings on record: probe [3H]-progesterone. The method, boiled down:
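E. coli coexpressing human CYP17 and rat P450 reductase. Phosphate buffer pH 7.4 (MgCl2, EDTA, DTT) with an NADPH-generating system. Progesterone plus [3H]-progesterone, 24.95 μM + 0.05 μM final; inhibitor in DMSO. Preincubation 5 min at 37 °C, then enzyme added, 30 min at 37 °C. Stopped with HCl, ethyl acetate extraction. Percent inhibition from conversion versus uninhibited control.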
On to `O=C(Cn1ccnc1)c1ccc(OCc2ccccc2)cc1`, for which the inhibition at 2.5 µM came to 1%.

Regarding `COc1cccc(COc2ccc3c(Cn4ccnc4)cc(=O)oc3c2)c1`, the inhibition at 2.5 µM was 2%.

Regarding `O=c1cc(Cn2ccnc2)c2ccc(OCCc3ccccc3)cc2o1`, the inhibition at 2.5 µM turned out to be 2%.
